Tests used:
Type in all cases: functional, organism-based
Homo sapiens [1] = species on record: Homo sapiens; experiment: Antiplatelet aggregation (collagen-induced) activity at a concentration of 10 ug/mL
Summary of the method: (§1)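 Platelets preincubated with test compound, aspirin or DMSO (0.5%, control) at 37 °C for 3 min, then aggregation inducer added (arachidonic acid, collagen, PAF or thrombin). IC50 values given as means ± S.E. (n=3).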

Homo sapiens [2] = species on record: Homo sapiens; experiment: Antiplatelet aggregation (platelet activating factor-induced) activity at a concentration of 2 ng/mL; summary of the method: as §1
Homo sapiens [3] = species on record: Homo sapiens; experiment: Antiplatelet aggregation (thrombin-induced) activity at a concentration of 0.1 U; summary of the method: as §1
Homo sapiens [4] = species on record: Homo sapiens; experiment: Inhibitory activity against arachidonic acid-induced platelet aggregation at a concentration of 100 uM was determined; summary of the method: as §1

SMILES	IC50 (Homo sapiens [1])	IC50 (Homo sapiens [2])	IC50 (Homo sapiens [3])	IC50 (Homo sapiens [4])
CC(=O)Oc1ccccc1C(=O)O [ASPIRIN]	22.4 µM	> 100 µM	> 100 µM	44.6 µM
COc1cc2c(cc1OC)C1=C(c3cccc(Cl)c3)C(=O)C(=O)N1CC2	37.5 µM	> 100 µM	> 100 µM	53.8 µM
COc1cc2c(cc1OC)C1=C(c3ccc(Cl)cc3)C(=O)C(=O)N1CC2	30 µM	84.8 µM	> 100 µM	52.8 µM
COc1cc2c(cc1OC)C1=C(c3cccc(Br)c3)C(=O)C(=O)N1CC2	23.3 µM	> 100 µM	> 100 µM	45.5 µM
COc1ccc(C2=C3c4cc(OC)c(OC)cc4CCN3C(=O)C2=O)cc1	9.15 µM	33.2 µM	30.7 µM	15.2 µM
COc1cc2c(cc1OC)C1=C(c3ccc(Br)cc3)C(=O)C(=O)N1CC2	29.8 µM	> 100 µM	> 100 µM	72.7 µM
COc1cc2c(cc1OC)C1=C(c3ccccc3OC)C(=O)C(=O)N1CC2	35.8 µM	> 100 µM	> 100 µM	65.5 µM
COc1cccc(C2=C3c4cc(OC)c(OC)cc4CCN3C(=O)C2=O)c1	6.1 µM	> 100 µM	> 100 µM	21 µM
COc1cc2c(cc1OC)C1=C(c3ccccc3Br)C(=O)C(=O)N1CC2	39.8 µM	> 100 µM	> 100 µM	> 100 µM
COc1cc2c(cc1OC)C1=C(c3ccccc3Cl)C(=O)C(=O)N1CC2	44.9 µM	> 100 µM	> 100 µM	78.3 µM
